Common to all, as to type: cell-based
Assay [1] concerns HT-29 cells. Description: CCK-8 anti-proliferation assay, HT-29. The settings on record: Homo sapiens, HT-29, 72 h, read-out: IC50 HT-29, HT-29 cells, 72 h, CCK-8. (Tetrazolium assays rely on reduction of a dye to a coloured formazan, in cell work by metabolically active cells.)
Assay [2] deals with HCT-116 cells. The experiment in a line: CCK-8 anti-proliferation assay, HCT-116. The note with it: Homo sapiens, HCT-116, 72 h, read-out: IC50 HCT-116, HCT-116 cells, 72 h, CCK-8. The essentials:
(§1)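 HCT-116 and HCT-15 were grown in McCoy's 5A, and NCM-460 in RPMI 1640, each with 10% FBS and 1% penicillin-streptomycin at 37 °C, 5% CO2. Cells were seeded at 4 × 10^3 per well overnight, then exposed to graded concentrations of test compound for 72 h. Medium was replaced with fresh medium containing 10% CCK-8; A450 was read after 1 h at 37 °C. […] At least three independent experiments.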

Assay [3] deals with HCT-15 cells. The experiment in a line: CCK-8 anti-proliferation assay, HCT-15. The note with it: Homo sapiens, HCT-15, 72 h, read-out: IC50 HCT-15, HCT-15 cells, 72 h, CCK-8. The method, boiled down: as §1
In assay [4] the test system is NCM-460 cells. The experiment in a line: CCK-8 cytotoxicity, normal colon cell line NCM-460. The settings on record: Homo sapiens, NCM460, 72 h, read-out: IC50 NCM-460, normal human colon cell line NCM-460, 72 h, CCK-8. The method, boiled down: as §1

This is an account of results in PMC12699372 (RSC Advances, 2025).

In general, IC50 refers to the concentration needed to halve the response being measured.

As for `O=c1[nH]cc(F)c(=O)[nH]1` [5-FU, 5-fluorouracil, reference compound], the concentration for half-maximal inhibition (IC50) in assay [1] came to 3.63 ± 0.611 µM; in assay [2], 1.38 ± 0.21 µM; in assay [3] it was 13.3 ± 2.01 µM; in assay [4], 3.94 ± 1.41 µM.

Regarding `CC1(C)C[C@H]2[C@H]1CC[C@]1(C)CCC[C@@]2(n2cc(C(=O)NCCN)nn2)C1` [NC-14], the IC50 in assay [1] turned out to be 45.9 ± 11.1 µM.

In the case of `CC1(C)C[C@H]2[C@H]1CC[C@]1(C)CCC[C@@]2(n2cc(C(=O)N3CCNCC3)nn2)C1` [NC-16], the IC50 in assay [1] is 4.02 ± 0.14 µM; in assay [2] it was 17.9 ± 1.01 µM; in assay [3] it was 11.7 ± 0.85 µM; in assay [4], 26.1 ± 3.1 µM.

Consider `CC1(C)C[C@H]2[C@H]1CC[C@]1(C)CCC[C@@]2(n2cc(C(=O)NC3CCNCC3)nn2)C1` [NC-18], for which the IC50 in assay [1] was found to be 3.17 ± 0.24 µM; in assay [2], 14.7 ± 1.79 µM; in assay [3] it was 14.9 ± 0.98 µM; in assay [4], 18.6 ± 4.58 µM.
